According to ChEMBL document CHEMBL1128459, “Characterization of potent and selective antagonists at postsynaptic 5-HT1A receptors in a series of N4-substituted arylpiperazines” (J Med Chem, 1995):

Columns and labels:
[1] = test system: Rattus norvegicus; test: Minimum effective agonist dose administered subcutaneously; format: functional; conditions: sc, read-out: MED
Procedure, shortened: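 Male Wistar rats (200-220 g) were given the test drug alone sc in water (1.0 mL/kg), with vehicle reinjected at 30 min. Rectal temperature change from basal was measured 60 min after the first injection. MED for hypothermia was set against vehicle by ANOVA with Dunnett's test, P < 0.05.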

[2] = test system: Rattus norvegicus; test: Minimum effective antagonist dose administered subcutaneously; format: functional; conditions: sc, read-out: MED
Procedure, shortened: (§1)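 Male Wistar rats (200-220 g) had rectal temperature taken, then received the test drug sc in distilled water (1.0 mL/kg). After 30 min they got 8-OH-DPAT 0.16 mg/kg sc, and temperature was remeasured 30 min later. Change from basal was scored.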

[3] = molecular target: D(2) dopamine receptor (Rattus norvegicus) (UniProt P61169)
[4] = species: Rattus norvegicus; test: Maximum antagonist effect (% effect) expressed relative to 8-hydroxy-DPAT (100%); format: functional
Procedure, shortened: (§2)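 In the rat rectal-temperature model (sc dosing, 8-OH-DPAT 0.16 mg/kg sc for antagonism), the maximal percentage of induced hypothermia (agonist) and of block of 8-OH-DPAT hypothermia (antagonist) was recorded. Each value is given with the dose at which it was reached.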

[5] = molecular target: 5-hydroxytryptamine receptor 1B (Rattus norvegicus, UniProt P28564); test: Binding affinity at 5-hydroxytryptamine 1B receptor
Procedure, shortened: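 Rat frontal cortex membranes (1/40 wt/vol) were homogenized in 50 mM Tris pH 7.7 with pargyline, 4 mM CaCl2 and 0.1% ascorbic acid, then preincubated for 30 min at 37 °C. Labelled with 2.0 nM [3H]-5-HT, with 100 nM 8-OH-DPAT and 100 nM mesulergine masking 5-HT1A/5-HT2A sites; 5-CT defined nonspecific binding.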

[6] = molecular target: T1, 5-hydroxytryptamine receptor 1A (Rattus norvegicus, UniProt P19327); test: Binding affinity at 5-hydroxytryptamine 1A receptor
T1 sequence (P19327 whole entry): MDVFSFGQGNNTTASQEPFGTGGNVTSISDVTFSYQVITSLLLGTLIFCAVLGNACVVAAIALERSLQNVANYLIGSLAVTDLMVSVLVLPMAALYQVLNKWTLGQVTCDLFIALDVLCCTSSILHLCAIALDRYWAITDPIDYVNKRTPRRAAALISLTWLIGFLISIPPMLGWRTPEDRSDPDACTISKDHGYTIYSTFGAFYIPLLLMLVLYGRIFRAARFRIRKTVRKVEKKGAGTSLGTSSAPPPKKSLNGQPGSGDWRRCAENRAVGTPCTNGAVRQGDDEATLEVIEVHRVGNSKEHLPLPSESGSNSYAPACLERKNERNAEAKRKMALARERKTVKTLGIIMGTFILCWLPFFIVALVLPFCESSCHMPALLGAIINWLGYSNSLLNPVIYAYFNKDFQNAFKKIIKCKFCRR
Procedure, shortened: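 Rat hippocampal membranes (1/100 wt/vol) in 50 mM Tris pH 7.7 with 4 mM CaCl2, 0.1% ascorbic acid and pargyline. Membranes were spun at 25000g, preincubated 30 min at 37 °C and respun, then incubated with 0.4 nM [3H]-8-OH-DPAT for 30 min at 25 °C. 5-HT defined nonspecific binding, and samples were filtered on PEI-soaked GF/B. IC50 came from regression; pKi = −log[IC50/(1+[L]/Kd)].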

[7] = Ratio of MED (agonist) to that of MED (antagonist) values.; format: functional
Procedure, shortened: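 The MED for inducing hypothermia alone was divided by the MED for blocking 8-OH-DPAT (0.16 mg/kg sc) hypothermia. Both MEDs came from sc dosing in male Wistar rats and were tested against vehicle by ANOVA with Dunnett's test, P < 0.05.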

[8] = species: Rattus norvegicus; test: Maximum agonist effect (% effect) expressed relative to 8-hydroxy-DPAT (100%); format: functional; procedure, shortened: as §2
[9] = test system: Rattus norvegicus; test: Compound after subcutaneous administration was evaluated for antagonist activity against hypothermia induced by 8-hydroxy -DPAT in rat; format: functional; conditions: sc, read-out: ID50 (the source's name); procedure, shortened: as §1
[10] = molecular target: D(2) dopamine receptor (Rattus norvegicus, UniProt P61169); test: In vitro binding affinity towards Dopamine receptor D2 in rat striatum was determined using [3H]-spiperone as radioligand; format: tissue-based
Procedure, shortened: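 Rat striatal membranes (1/300 wt/vol), no preincubation, in 50 mM Tris pH 7.4 with CaCl2, ascorbic acid, 5 mM KCl, 1 mM MgCl2 and 120 mM NaCl. Ligand 0.2 nM [3H]spiperone, with 100 nM ketanserin masking 5-HT2A sites; raclopride defined nonspecific binding. Incubation 30 min at 37 °C, then filtration. pKi derived from regression-based IC50.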

Chain of 5-hydroxytryptamine receptor 1B (P28564 whole entry): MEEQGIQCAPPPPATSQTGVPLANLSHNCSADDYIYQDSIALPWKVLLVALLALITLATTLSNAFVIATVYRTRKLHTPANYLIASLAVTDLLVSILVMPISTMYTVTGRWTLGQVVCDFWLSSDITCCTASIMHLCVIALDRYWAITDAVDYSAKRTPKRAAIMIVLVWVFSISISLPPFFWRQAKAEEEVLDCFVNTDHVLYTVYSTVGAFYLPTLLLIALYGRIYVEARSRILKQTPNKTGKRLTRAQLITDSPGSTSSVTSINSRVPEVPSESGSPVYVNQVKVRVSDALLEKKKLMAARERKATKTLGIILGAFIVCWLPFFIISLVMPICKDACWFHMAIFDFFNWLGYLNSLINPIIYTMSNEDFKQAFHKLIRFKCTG
Chain of D(2) dopamine receptor (Rattus norvegicus) (P61169 whole entry): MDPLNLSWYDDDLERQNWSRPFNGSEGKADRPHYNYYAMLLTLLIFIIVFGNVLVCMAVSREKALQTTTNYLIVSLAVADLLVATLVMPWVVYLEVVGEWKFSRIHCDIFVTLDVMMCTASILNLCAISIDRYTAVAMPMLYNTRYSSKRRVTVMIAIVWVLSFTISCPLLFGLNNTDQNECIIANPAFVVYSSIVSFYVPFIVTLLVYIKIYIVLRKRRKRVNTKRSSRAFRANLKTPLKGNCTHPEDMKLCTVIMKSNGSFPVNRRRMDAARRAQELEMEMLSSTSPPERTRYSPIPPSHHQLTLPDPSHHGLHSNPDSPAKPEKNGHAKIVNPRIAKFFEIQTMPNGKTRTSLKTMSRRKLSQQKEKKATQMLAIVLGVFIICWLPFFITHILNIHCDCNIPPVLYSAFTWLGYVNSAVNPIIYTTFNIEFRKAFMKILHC
Chain of D(2) dopamine receptor (P61169 whole entry): as above

Compound: c1ccc2c(c1)CC2CCN1CCN(c2cccc3c2OCCCO3)CC1 (stereo not given)
- minimal effective dose [1]: 40 mg/kg
- minimal effective dose [2]: 1.25 mg/kg
- ID50 [3]: 30 mg/kg
- Max effect [4]: 72%
- Ki [5]: 562 nM
- Ki [6]: 1.15 nM
- Ratio [7]: 32
- Max effect [8]: 31%
- ED50 [9]: 2.68 mg/kg

Compound: COc1cc2nc(N3CCN(C(=O)c4ccco4)CC3)nc(N)c2cc1OC
- ID50 [3]: > 10 mg/kg

Compound: COc1ccccc1N1CCN(CCN2C(=O)CC3(CCCC3)CC2=O)CC1 [BMY-7378]
- minimal effective dose [1]: 2.5 mg/kg
- minimal effective dose [2]: 1.25 mg/kg
- ID50 [3]: 0.65 mg/kg
- Max effect [4]: 64%
- Ki [10]: 17.4 nM
- Ki [5]: > 10000 nM
- Max effect [8]: 53%
- ED50 [9]: 1.6 mg/kg

Compound: Fc1cccc2c1CC2CN1CCN(c2cccc3c2OCCO3)CC1 (stereo not given)
- minimal effective dose [1]: > 10 mg/kg
- minimal effective dose [2]: 0.63 mg/kg
- ID50 [3]: > 40 mg/kg
- Max effect [4]: 61%
- Ki [5]: 316 nM
- Ki [6]: 1.78 nM
- Ratio [7]: > 15.8
- Max effect [8]: 19%
- ED50 [9]: 2.51 mg/kg

Compound: c1ccc2c(c1)CC2CCCN1CCN(c2cccc3c2OCCO3)CC1 (stereo not given)
- minimal effective dose [1]: 10 mg/kg
- minimal effective dose [2]: 0.16 mg/kg
- ID50 [3]: 1.7 mg/kg
- Max effect [4]: 75%
- Ki [5]: 646 nM
- Ki [6]: 0.447 nM
- Ratio [7]: 62.5
- Max effect [8]: 100%
- ED50 [9]: 0.18 mg/kg

Compound: C1=C(CCN2CCN(c3cccc4c3OCCO4)CC2)c2ccccc2CC1
- minimal effective dose [1]: > 40 mg/kg
- minimal effective dose [2]: 0.63 mg/kg
- ID50 [3]: > 40 mg/kg
- Max effect [4]: 100%
- Ki [5]: 229 nM
- Ki [6]: 2 nM
- Ratio [7]: > 63.5
- Max effect [8]: 14%
- ED50 [9]: 0.4 mg/kg

Compound: C1=C(CCN2CCN(c3cccc4c3OCCO4)CC2)c2ccccc2CCC1
- minimal effective dose [1]: > 40 mg/kg
- minimal effective dose [2]: 2.5 mg/kg
- ID50 [3]: 40 mg/kg
- Max effect [4]: 55%
- Ki [5]: 380 nM
- Ki [6]: 3.16 nM
- Ratio [7]: > 16
- Max effect [8]: 33%
- ED50 [9]: 5.02 mg/kg

Compound: Clc1cccc2c1CC2CCCN1CCN(c2cccc3c2OCCO3)CC1 (stereo not given)
- minimal effective dose [1]: > 10 mg/kg
- minimal effective dose [2]: 0.63 mg/kg
- ID50 [3]: 40 mg/kg
- Max effect [4]: 60%
- Ki [5]: 1100 nM
- Ki [6]: 3.72 nM
- Ratio [7]: > 15.8
- Max effect [8]: 15%
- ED50 [9]: 3.09 mg/kg

Compound: c1ccc2c(c1)CC2CN1CCN(c2cccc3ccoc23)CC1 (stereo not given)
- minimal effective dose [1]: > 10 mg/kg
- minimal effective dose [2]: 2.5 mg/kg
- Max effect [4]: 96%
- Ki [5]: 912 nM
- Ki [6]: 7.94 nM
- Ratio [7]: > 4
- Max effect [8]: 15%
- ED50 [9]: 1.12 mg/kg

Compound: c1ccc2c(c1)CCC2CCCN1CCN(c2cccc3c2OCCO3)CC1 (stereo not given)
- minimal effective dose [1]: 10 mg/kg
- minimal effective dose [2]: 0.16 mg/kg
- ID50 [3]: > 40 mg/kg
- Max effect [4]: 81%
- Ki [5]: 204 nM
- Ki [6]: 0.617 nM
- Ratio [7]: 62.5
- Max effect [8]: 100%
- ED50 [9]: 0.29 mg/kg

Compound: COc1cc2c(cc1OC)C(CCN1CCN(c3cccc4c3OCCO4)CC1)C2 (stereo not given)
- minimal effective dose [1]: > 40 mg/kg
- minimal effective dose [2]: 1.25 mg/kg
- ID50 [3]: > 40 mg/kg
- Max effect [4]: 96%
- Ki [5]: 794 nM
- Ki [6]: 3.16 nM
- Ratio [7]: > 32
- Max effect [8]: 4%
- ED50 [9]: 1.41 mg/kg

Compound: c1ccc2c(c1)CC(CCCN1CCN(c3cccc4c3OCCO4)CC1)C2
- minimal effective dose [1]: 40 mg/kg
- minimal effective dose [2]: 0.63 mg/kg
- ID50 [3]: > 40 mg/kg
- Max effect [4]: 70%
- Ki [5]: 1860 nM
- Ki [6]: 1.26 nM
- Ratio [7]: 63.5
- Max effect [8]: 40%
- ED50 [9]: 0.47 mg/kg

Compound: c1ccc2c(c1)CC2CCCN1CCN(c2cccc3c2OCCCO3)CC1 (stereo not given)
- minimal effective dose [1]: > 2.5 mg/kg
- minimal effective dose [2]: 0.16 mg/kg
- Max effect [4]: 85%
- Ki [5]: 617 nM
- Ki [6]: 0.794 nM
- Ratio [7]: > 15.6
- Max effect [8]: 21%
- ED50 [9]: 0.27 mg/kg

Compound: c1ccc2c(c1)CC(CCN1CCN(c3cccc4c3OCCO4)CC1)C2
- minimal effective dose [1]: 10 mg/kg
- minimal effective dose [2]: 0.16 mg/kg
- ID50 [3]: 5.9 mg/kg
- Max effect [4]: 100%
- Ki [5]: 692 nM
- Ratio [7]: 62.5
- Max effect [8]: 50%
- ED50 [9]: 0.27 mg/kg

Compound: C1=C(CCN2CCN(c3cccc4c3OCCO4)CC2)Cc2ccccc21
- minimal effective dose [1]: 10 mg/kg
- minimal effective dose [2]: 0.31 mg/kg
- Max effect [4]: 81%
- Ki [5]: 933 nM
- Ki [6]: 0.537 nM
- Ratio [7]: 32.2
- Max effect [8]: 76%
- ED50 [9]: 0.36 mg/kg

Compound: c1cc2c(c(N3CCNCC3)c1)OCCO2 [ELTOPRAZINE]
- minimal effective dose [1]: 2.5 mg/kg
- minimal effective dose [2]: > 40 mg/kg
- Max effect [4]: 0%
- Ratio [7]: < 0.06
- Max effect [8]: 100%
- ED50 [9]: > 40 mg/kg

Compound: c1ccc2c(c1)CC2CN1CCN(c2cccc3c2OCCCO3)CC1 (stereo not given)
- minimal effective dose [1]: > 10 mg/kg
- minimal effective dose [2]: 0.63 mg/kg
- ID50 [3]: > 40 mg/kg
- Max effect [4]: 91%
- Ki [6]: 7.94 nM
- Ratio [7]: > 15.8
- Max effect [8]: 76%
- ED50 [9]: 0.32 mg/kg

Compound: C1=C(CCN2CCN(c3cccc4c3OCCO4)CC2)c2ccccc2C1
- minimal effective dose [1]: > 2.5 mg/kg
- minimal effective dose [2]: 0.63 mg/kg
- ID50 [3]: > 40 mg/kg
- Max effect [4]: 94%
- Ki [5]: 251 nM
- Ki [6]: 0.794 nM
- Ratio [7]: > 4
- Max effect [8]: 21%
- ED50 [9]: 0.45 mg/kg

Compound: COc1ccc2c(c1)C(CCN1CCN(c3cccc4c3OCCO4)CC1)C2 (stereo not given)
- minimal effective dose [1]: 10 mg/kg
- minimal effective dose [2]: 0.63 mg/kg
- ID50 [3]: > 40 mg/kg
- Max effect [4]: 95%
- Ki [5]: 316 nM
- Ki [6]: 1.26 nM
- Ratio [7]: 15.8
- Max effect [8]: 35%
- ED50 [9]: 0.48 mg/kg

Compound: c1ccc2c(c1)CCCC2CCN1CCN(c2cccc3c2OCCO3)CC1 (stereo not given)
- minimal effective dose [1]: > 2.5 mg/kg
- minimal effective dose [2]: 0.16 mg/kg
- ID50 [3]: 40 mg/kg
- Max effect [4]: 70%
- Ki [5]: 708 nM
- Ki [6]: 2.75 nM
- Ratio [7]: > 15.6
- Max effect [8]: 8%
- ED50 [9]: 0.4 mg/kg

Compound: c1ccc2c(c1)CC(CN1CCN(c3cccc4c3OCCO4)CC1)C2
- minimal effective dose [1]: > 10 mg/kg
- minimal effective dose [2]: 0.63 mg/kg
- ID50 [3]: > 40 mg/kg
- Max effect [4]: 87%
- Ki [5]: 490 nM
- Ki [6]: 2.82 nM
- Ratio [7]: > 15.8
- Max effect [8]: 0%
- ED50 [9]: 0.55 mg/kg

Compound: c1ccc2c(c1)CC2CN1CCN(c2cccc3c2OCCO3)CC1 (stereo not given)
- minimal effective dose [1]: 10 mg/kg
- minimal effective dose [2]: 0.63 mg/kg
- ID50 [3]: > 40 mg/kg
- Max effect [4]: 85%
- Ki [5]: 214 nM
- Ki [6]: 1.78 nM
- Ratio [7]: 15.8
- Max effect [8]: 100%
- ED50 [9]: 0.67 mg/kg

Compound: c1ccc2c(c1)CCCCC2CCN1CCN(c2cccc3c2OCCO3)CC1 (stereo not given)
- minimal effective dose [1]: > 10 mg/kg
- minimal effective dose [2]: 5 mg/kg
- ID50 [3]: > 10 mg/kg
- Max effect [4]: 96%
- Ki [5]: 776 nM
- Ki [6]: 6.61 nM
- Ratio [7]: > 2
- Max effect [8]: 9%
- ED50 [9]: 4.26 mg/kg
